Tests used:
[1] = Oral bioavailability in rat at 5 mg/kg; assay type: ADME, organism-based; conditions: in vivo
Outline: (§1)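 F from mean AUC0−∞ after single doses: rat 1 mg/kg iv and 5 mg/kg po (n = 3/dose, or iv n = 2); monkey 1 mg/kg iv and 30 mg/kg po, n = 2/dose.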

[2] = Apparent passive permeability from apical to basolateral side in dog RRCK cells; assay type: ADME, cell-based, Canis lupus familiaris, MDCKII-LE; conditions: MDCK
Outline: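 Passive A→B permeability measured across RRCK cells, a low-transporter line isolated from MDCK cells.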

[3] = Ratio of unbound drug level in brain homogenate to plasma in rat at 1 mg/kg, sc; assay type: ADME, organism-based; design: dose 1 mg/kg, route subcutaneous
[4] = Oral bioavailability in monkey at 30 mg/kg; assay type: ADME, organism-based, Macaca mulatta; conditions: rhesus monkey, in vivo; outline: as §1
[5] = Volume of distribution at steady state in monkey; assay type: ADME, organism-based, Macaca mulatta; conditions: rhesus monkey, in vivo; read-out: Vdss
[6] = Volume of distribution at steady state in rat; assay type: ADME, organism-based; conditions: in vivo, read-out: Vdss
[7] = Ratio of unbound drug level in brain homogenate to plasma in rat at 1 mg/kg, sc after 4 hrs; assay type: ADME, organism-based; design: dose 1 mg/kg, route subcutaneous
Outline: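 Rat neuropharmacokinetic study, single 1 mg/kg sc dose, n = 2 per time point. Ratio derived from AUC0−4 of unbound brain versus unbound plasma concentration. Unbound concentrations were corrected using the unbound fraction measured in brain homogenate and in plasma.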

| Compound | Papp A→B [2] [nm/s] | also measured |
| --- | --- | --- |
| CCN(CC)C(=O)c1nn(C)c2nc(OCc3ccccn3)cnc12 | 315 | bioavailability [1]: 35%; Kp uu [3]: 0.51 |
| Cn1nc(-c2ccccc2)c2ccc(OCc3ccccn3)nc21 | 7.8 |  |
| Cn1nc(-c2ccccn2)c2ccc(OCc3ccccn3)nc21 | 117 |  |
| Cn1nc(-c2cccnc2)c2ccc(OCc3ccccn3)nc21 | 244 |  |
| Cn1nc(-c2cccnc2)c2ncc(OCc3ccccn3)nc21 | 225 |  |
| Cc1cccnc1-c1nn(C)c2nc(OCc3ccccn3)cnc12 | 285 |  |
| Cc1ccncc1-c1nn(C)c2nc(OCc3ccccn3)cnc12 | 210 | bioavailability [4]: 67%; Vd [5]: 0.69 L/kg; bioavailability [1]: 28%; Vd [6]: 1.3 L/kg; Kp uu at 4 h [7]: 2 |
| Cn1nc(-c2cnccc2C(F)(F)F)c2ncc(OCc3ccccn3)nc21 | 214 |  |
| Cn1nc(-c2ncccc2OC(F)F)c2ncc(OCc3ccccn3)nc21 | 287 |  |
| Cc1c(Cl)cncc1-c1nn(C)c2nc(OCc3ccccn3)cnc12 | 141 |  |
| Cc1ccnnc1-c1nn(C)c2nc(OCc3ccccn3)cnc12 | 215 |  |
| Cc1c(-c2nn(C)c3nc(OCc4ccccn4)cnc23)cnn1C | 144 |  |
| CCn1nc(-c2cnccc2C)c2ncc(OCc3ccccn3)nc21 | 138 |  |
| Cc1ccncc1-c1nn(C2CC2)c2nc(OCc3ccccn3)cnc12 | 196 |  |
| CCC(C)NC(=O)c1nn(C)c2nc(OCc3cccc(C)n3)ccc12 (stereo not given) | 198 |  |
| C[C@@H]1CCCN1C(=O)c1nn(C)c2nc(OCc3ccccn3)ccc12 | 210 | bioavailability [1]: 0.4%; Kp uu [3]: 1.01 |
